# Data taken from ChEMBL document CHEMBL4513216, “Probing the Open Global Health Chemical Diversity Library for Multistage-Active Starting Points for Next-Generation Antimalarials” (ACS Infect Dis, 2020).
# Experiment: Toxicity liver stage against HepG2, at 10uM
# Assay type: cell-based
# Set-up: test concentration 10 uM, cell line HepG2-A16-CD81EGFP
# Settings: human, HepG2-A16-CD81EGFP cells; read-out: INHIBITION
# How it was run: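 Uninfected HepG2-A16-CD81EGFP cells, 3 × 10^3 per well, 1536-well, plated on prespotted compound at 10 μM final, parasite-free screening media added to match infected plates; puromycin 10 μM positive, DMSO 0.5% negative; run in parallel with 48 h PbLuc assay at 37 °C, 5% CO2; viability by CellTiter-Glo luminescence, normalized to controls.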
row,Structure (SMILES),cytotoxicity at 10 µM [%]
1,COc1cc(C)ccc1OCc1nc(C(=O)N2CCC(C)CC2)co1,-45
2,Cc1cncc(C(=O)N2CCc3ncc(Cn4cccn4)n3CC2)c1,14.3
3,CC(C)N1CCN2C(=O)N(C3CCCCC3)C[C@H]2C1,1.2
4,COc1ccc(N2CCN(C(=O)C3[C@H]4CNC[C@@H]34)CC2(C)C)cc1 (stereo not given in full),12.1
5,NC(=O)c1c[nH]nc1NC(=O)c1cccc(Cl)c1,-2.39
6,CN1C(Cn2cccn2)C[C@@H]2CN(Cc3cnn(C)c3)CC[C@@H]21 (stereo not given in full),3.16
7,CCn1ccc(NC(=O)C2CCC(=O)N2Cc2ccc(C)o2)n1 (stereo not given),6.17
8,O=C(O)c1ccc(-c2cscn2)cc1,7.68
9,O=C1CCCCN1Cc1cccc(NC(=O)N2CCSCC2)c1,-9.99
10,Cc1n[nH]cc1CNC1(c2ccc(Br)cc2)CC1,13.9
11,CN1CCC(NC(=O)NCCNc2ccccn2)CC1,-1.72
12,CCNc1cc2c(nn1)CCN(C(=O)CCc1c(C)noc1C)C2,-2.47
13,COc1cc(N2C[C@H]3CN(CCN4CCCC4)C(=O)[C@H]3C2)ncn1,12.7
14,Cc1cnc(NCc2csc(C(C)C)n2)nc1-c1cnn(C)c1,2.83
15,CN(Cc1cccc(C#N)c1)S(=O)(=O)N1CCOCC1,6.95
16,CN(C)S(=O)(=O)N1CC[C@]2(C[C@H](Oc3cccnc3)CO2)C1,-0.465
17,CC(O)CN1CCN(C(=O)c2ccc3c(c2)COC3)CC1 (stereo not given),-6.44
18,Cn1ccc(C(=O)N2C[C@H]3CCC[C@@]3(COCc3cccnc3)C2)n1,6.87
19,CC1=Nc2c(c(=O)[nH]n2C2CCOCC2)C(c2cccc(O)c2)S1 (stereo not given),-6.81
20,CNc1ncc(C(=O)N2CCCC(Cc3ccccc3OC)C2)s1 (stereo not given),-0.094
21,Cc1cc(-c2nnc(SCC(=O)O)n2C(C)c2ccccc2)nn1C (stereo not given),-1.1
22,CN(CCc1ccccn1)[C@@H]1CCN(c2cc(C(N)=O)ccn2)C[C@H]1O,-9.17

row,Structure (SMILES),cytotoxicity at 10 µM [%]
1,CN(C)C(=O)c1sc2ncccc2c1C1CNCCO1 (stereo not given),2.35
2,Brc1csc(-c2noc(C3COCCO3)n2)c1 (stereo not given),-1.92
3,Cc1ccc(N2CC[C@H]3OCC[C@@]3(C(=O)N3CCCC3)C2)nn1,2.46
4,O=c1n(CCNc2cccc3ccccc23)nc2ccccn12,0.392
5,COc1ncccc1CNCc1c(C)nn(C)c1N(C)C,-7.62
6,COCC(=O)NC[C@]12COC[C@H]1CN(Cc1ccc3c(c1)OCO3)C2,-112
7,Cc1cnn(C2CCCN(C(=O)c3ccc(-n4cccn4)nc3)C2)c1 (stereo not given),-6.12
8,O=C(NCCc1c[nH]c2ccccc12)C1(n2cnnn2)CCCCC1,-0.321
9,CNC(=O)Cn1nc(C(C)C)c2cnn(C(C)(C)C)c2c1=O,-7.67
10,CCC(C(=O)NC(C)(C)C)n1cccc(OC)c1=O (stereo not given),-1.04
11,c1ccc2nc(N3CCCCC3)c(NCc3nnc4n3CCC4)nc2c1,2.48
12,CSCC[C@H](NC(=O)CCn1ccc2c(Cl)cccc21)C(=O)O,2.42
13,O=C(COCC1CCCO1)N1CCCN(Cc2ccccc2F)CC1 (stereo not given),2.86
14,CCCC(=O)N1CCC(c2cc[nH]n2)C1 (stereo not given),1.2
15,CCOCC1CN(Cc2csc(C)n2)Cc2nccn2C1 (stereo not given),5.98
16,CCCc1noc(CCC(=O)N2CCCC(c3ccn[nH]3)C2)n1 (stereo not given),12.2
17,O=C(Nc1ccccc1F)C1CN(C(=O)c2ccc3c(c2)OCO3)C1,-5.96
18,CS(=O)(=O)NC[C@@H]1OC[C@H]2CN(C(=O)c3ccccn3)CC[C@H]21,-7.47
19,Cc1cc(C)cc(CNC(c2ccccc2)c2nccn2C)c1 (stereo not given),-13
20,CCc1cnc(N2CCN(CC(=O)Nc3c(C)n[nH]c3C)CC2)s1,-2.69
21,CC/C=C(\C)CN1CCC(CNC(=O)c2ccnc(N)c2)C1 (stereo not given),8.32
22,CCC1CN(Cc2nnc(C(C)C)o2)CCC(=O)N1Cc1ccccc1 (stereo not given),3.33

row,Structure (SMILES),cytotoxicity at 10 µM [%]
1,COc1ccc(CCn2ccnc2-c2cc3n(n2)CCCNC3)cc1,8.07
2,CCNC(=O)N(CCCO)C1CCCc2ccccc21 (stereo not given),-11
3,COc1nc(C)ccc1CNC(=O)NC(c1ncc(C)s1)C1CC1 (stereo not given),-2.3
4,CS(=O)(=O)NCc1noc2c1CN(C(=O)c1ccsc1)CC2,7.86
5,CN(C)C(=O)CCC[S+]([O-])Cc1ccc(F)c(F)c1 (stereo not given),12.2
6,Cc1ccc(CN2CCCn3c(nc(Cn4ccnc4)cc3=O)C2)s1,4.24
7,COc1cc(CN2CCCC(Nc3cccc(F)c3)C2)cc(Cl)c1O (stereo not given),-0.476
8,CCC(=O)N1CCCC(C(=O)N2CCN(c3cnn(C)c(=O)c3)CC2)C1 (stereo not given),3.98
9,O=C(Nc1ccnc2ccnn12)c1ccc(NC2CC2)nc1,5.14
10,COc1ccc(OC)c(C(C)NS(=O)(=O)c2cnn(C)c2)c1 (stereo not given),-3.35
11,O=C(Nc1nc2c(s1)CN(S(=O)(=O)C1CC1)CC2)c1ccsc1,24.9
12,O[C@H]1CN(Cc2cc3ccccc3o2)CC[C@@]12CCCO2,-21.9
13,Cc1ccc2c(n1)N(Cc1csc(C)n1)CCN(C1CCOC1)C2 (stereo not given),9.28
14,CCc1nnsc1C(=O)NC1CCN(CCOc2ccc(Br)cc2)CC1,-9.56
15,CC(NC(=O)CSCC(=O)Nc1ccccc1)c1ccccc1 (stereo not given),-6.17
16,CC(C)Nc1ncnc2c1CCN(C(=O)NCc1cccc(F)c1)CC2,-110
17,COc1cccc(-n2c(SCC(=O)O)nnc2-c2cn[nH]c2)c1,-6.76
18,CC(C)n1nc2c(cc1=O)CN(c1ncnc3ccsc13)CC2,60.6
19,CN(CCc1ccccc1)c1cnn(CC(=O)N2CCOCC2)c(=O)c1,1.77
20,c1cnnc(N2CCCC2CNCc2nc(-c3ccco3)no2)c1 (stereo not given),-10.2
21,COc1ccc(C2=NOC(C(=O)N3CCCc4ccccc43)C2)cc1 (stereo not given),0.863
22,COC(=O)c1ccoc1CN(C)CC(=O)NC1CC1,-1.96

row,Structure (SMILES),cytotoxicity at 10 µM [%]
1,CCc1ccsc1C(=O)N1CCCN(Cc2cscn2)CC1,-4.77
2,CN1CCOC(CNCc2coc(-c3cccc(F)c3)n2)C1 (stereo not given),-29.3
3,c1cnnc(N2CCCC2CNc2cnc3ccccc3n2)c1 (stereo not given),1.53
4,CCn1cnnc1CNC(=O)N(C)Cc1ccccc1OC,-7.32
5,CC(C)(C#N)C(=O)N1CCCC(c2cc(C(F)(F)F)[nH]n2)C1 (stereo not given),-5.67
6,COc1cc(N2CCC(c3nccn3CCCN(C)C)CC2)nc(N)n1,-7.41
7,CCOC(=O)COC1CCN(C(C)=O)CC(=O)N(C)c2ccccc21 (stereo not given),7.45
8,CN1CCN(CCOc2ccc(NC(=O)c3ccc[nH]3)cc2)CC1,-3.26
9,Cn1cnc2c1CCN(Cc1csc(-c3ccco3)n1)C2,-17.4
10,Cc1ccccc1CN1C[C@@H]2OCC(=O)N(CC(N)=O)[C@@H]2C1,-4.87
11,CC(C)[C@H](NC(=O)NC1CCS(=O)(=O)C1)C(=O)Nc1cccnc1 (stereo not given in full),6.85
12,COC1(CNS(=O)(=O)c2ccccc2Br)CCSC1 (stereo not given),-8.26
13,CC(C)c1cc(C(=O)NCCc2nc(-c3ccncc3)n[nH]2)[nH]n1,-0.01
14,CCCc1nc(CN2CCN(Cc3noc(CCC)n3)CC2)no1,-0.914
15,COc1ccc(C)cc1CN(C)Cc1nc2c(cnn2C)c(=O)[nH]1,-5.33
16,CCc1noc(CC)c1CC(=O)N1CCC(C(=O)NC(C)C)CC1,-10.9
17,Cc1cccc(CCC(=O)N2CCCC(c3cc(C(N)=O)[nH]n3)C2)c1 (stereo not given),-7.1
18,COCCn1c2c(ccc1=O)CC(NCc1cccnc1OC)CC2 (stereo not given),-106
19,CCc1ncc2c(n1)CN(Cc1nc(-c3ccsc3)no1)CC2,-4.99
20,CC(=O)N1CCC(c2nn(C)c3nccnc23)C1 (stereo not given),-21.1
21,CCN1CC2(CC1=O)CN(Cc1cnn(C)c1)CCN(C(=O)N(C)C)C2 (stereo not given),-1.9
22,Cn1cc(CNCC2(N3CCCCC3)Cc3ccccc3C2)cn1,-3.07

row,Structure (SMILES),cytotoxicity at 10 µM [%]
1,Cc1ccc(-c2nc(C3CCN(C(=O)c4cnn(C)c4)CC3)no2)cn1,-1.55
2,COCCN1CCC(CN(C)c2ncnc3c2c(C)nn3C)C1 (stereo not given),-5.16
3,Cc1ccc2[nH]c(CN(C)c3cc(CN)nc(C)n3)nc2c1,1.69
4,Cc1noc(-c2ccnc(Oc3ccc(CN4CCCC4)cc3F)c2)n1,15.7
5,Cc1nccn1-c1cc(CNC(=O)C2CCC(=O)NC2)ccn1 (stereo not given),4.83
6,CCc1ccc(C(=O)Nc2cc(N3CCNC3=O)ccc2Cl)o1,6.03
7,CCn1ncc(S(=O)(=O)N2CCCC3(CC=CNC3=O)C2)c1C (stereo not given),-7.6
8,COc1cc(/C=C/c2ncc(C(=O)O)s2)cc(Cl)c1O,4.14
9,Cc1ccccc1CN1CCC(c2nn(CCN)c3nccnc23)C1 (stereo not given),-24.3
10,CS(=O)(=O)C1CCN(S(=O)(=O)Cc2cccc(F)c2)CC1,-19.1
11,Cc1cccc(CSc2ncc(Cl)c(C(=O)O)n2)c1,3.86
12,Cc1csc([C@@H]2C[C@@H]3CCN(Cc4cnn(C)c4)C[C@H]3O2)n1,-4.87
13,Cc1noc(C2CCC3(CCN(C(=O)c4ncccn4)CC3)O2)n1 (stereo not given),4.09
14,Cc1ccccc1C(NC(=O)CNC(=O)c1ccoc1C)C(C)C (stereo not given),2.74
15,CC(c1ccccc1)N(C)C(=O)CN1CCCc2cc(F)cc(F)c21 (stereo not given),27.3
16,CCCc1nc(CN2CCCC(Cn3cncn3)C2)no1 (stereo not given),-4.02
17,CSc1ccc2c(C)cc(N[C@@H](C)CO)nc2c1,-1.07
18,Cc1ccc(C(=O)N2CCC(C(F)(F)F)CC2)cc1N1CCNC1=O,2.01
19,O=C(Nc1ccccc1)C1CN(Cc2nccs2)CC12CCOCC2 (stereo not given),1.61
20,CCCc1n[nH]c(C2CN(C(=O)c3ccc4c(c3)COC4)CCO2)n1 (stereo not given),-12.4
21,CO[C@H]1CCN(C(=O)c2cc(C)on2)C[C@@H]1Cc1ccccc1,4.06
22,O=C1CC(c2ccc(C(=O)O)cc2)c2cnn(Cc3ccco3)c2N1 (stereo not given),-0.869
